# Experimental data: ChEMBL document CHEMBL1914420, “Investigation of the pyrazinones as PDE5 inhibitors: evaluation of regioisomeric projections into the solvent region” (Bioorg Med Chem Lett, 2011)
# System: not listed separately
# Assay: Selectivity ratio of IC50 for PDE6 to IC50 for PDE5
# Procedure, shortened: (§1)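 Fold selectivity calculated as PDE11 IC50/PDE5 IC50 or PDE6 IC50/PDE5 IC50, with IC50 values in nM.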
row,Compound,Ratio IC50
1,CCOCCn1c(=O)nc(NCC(=O)N(C)C)c2nnc(-c3ccc(OC)nc3)cc21,119
2,CCCOCCn1c(=O)nc(N[C@@H]2CCCC[C@@H]2C(=O)O)c2nnc(-c3ccc(OC)nc3)cc21 (racemic),110
3,CCCOCCn1c(=O)c(NC2CCC(O)CC2)nc2ncc(-c3ccc(OC)nc3)cc21 (configuration not stated),48
4,CCCOCCn1c(=O)nc(N2CCC(CC(=O)O)CC2)c2nnc(-c3ccc(OC)nc3)cc21,254
5,CCOCCn1c(=O)nc(N2CCN(CCO)CC2)c2nnc(-c3ccc(OC)nc3)cc21,98
6,CCCOCCn1c(=O)nc(NCCOC(C)C)c2cnc(-c3ccc(OC)nc3)cc21,450
7,CCCOCCn1c(=O)nc(N[C@@H]2CCCC[C@H]2C(=O)O)c2nnc(-c3ccc(OC)nc3)cc21 (racemic),47
8,CCCOCCn1c(=O)nc(NC2CCC(C(=O)O)CC2)c2nnc(-c3ccc(OC)nc3)cc21 (configuration not stated),246

# Next, values leading:
row,Ratio IC50,Compound
1,110,CCCOCCn1c(=O)nc(N[C@H](C)C(=O)O)c2nnc(-c3ccc(OC)nc3)cc21
2,296,CCCOCCn1c(=O)nc(NCC(=O)N(C)C)c2nnc(-c3ccc(OC)nc3)cc21
3,145,CCCOCCn1c(=O)nc(NC(C)(C)C(=O)O)c2nnc(-c3ccc(OC)nc3)cc21
4,576,CCCOCCn1c(=O)nc(NC2CCNCC2)c2nnc(-c3ccc(OC)nc3)cc21
5,334,CCCOCCn1c(=O)nc(NCCN2CCOCC2)c2cnc(-c3ccc(OC)nc3)cc21
6,143,CCCOCCn1c(=O)nc(N2CCN(CC(=O)O)CC2)c2nnc(-c3ccc(OC)nc3)cc21
7,573,CCCOCCn1c(=O)nc(NCCN2CCOCC2)c2nnc(-c3ccc(OC)nc3)cc21

# Biological target: cGMP-specific 3',5'-cyclic phosphodiesterase (Homo sapiens, UniProt O76074)
# Assay: Inhibition of PDE5
row,Compound,IC50
1,COc1ccc(-c2cc3c(nn2)c(NC2CCC(O)CC2)nc(=O)n3CCOCC(F)(F)F)cn1 (configuration not stated),0.04 nM
2,CCOCCn1c(=O)nc(NC2CCC(O)CC2)c2nnc(-c3ccc(OC)nc3)cc21 (configuration not stated),0.36 nM
3,CCOCCn1c(=O)nc(NCC(=O)N(C)C)c2nnc(-c3ccc(OC)nc3)cc21,1.47 nM
4,CCCOCCn1c(=O)nc(N[C@@H]2CCCC[C@@H]2C(=O)O)c2nnc(-c3ccc(OC)nc3)cc21 (racemic),0.02 nM
5,CCCOCCn1c(=O)nc(N2CCC(CC(=O)O)CC2)c2nnc(-c3ccc(OC)nc3)cc21,0.04 nM
6,CCOCCn1c(=O)nc(N2CCN(CCO)CC2)c2nnc(-c3ccc(OC)nc3)cc21,2.43 nM
7,CCCOCCn1c(=O)nc(NCCOC(C)C)c2cnc(-c3ccc(OC)nc3)cc21,0.1 nM
8,CCCOCCn1c(=O)nc(N[C@@H]2CCCC[C@H]2C(=O)O)c2nnc(-c3ccc(OC)nc3)cc21 (racemic),0.27 nM
9,CCCOCCn1c(=O)nc(NC2CCC(C(=O)O)CC2)c2nnc(-c3ccc(OC)nc3)cc21 (configuration not stated),0.02 nM

# Next, values leading:
row,IC50,Compound
1,0.01 nM,CCCOCCn1c(=O)nc(NC2CCCC(C(=O)O)C2)c2nnc(-c3ccc(OC)nc3)cc21 (configuration not stated)
2,0.13 nM,CCCOCCn1c(=O)nc(N[C@H](C)C(=O)O)c2nnc(-c3ccc(OC)nc3)cc21
3,0.44 nM,CCCOCCn1c(=O)nc(NCC(=O)N(C)C)c2nnc(-c3ccc(OC)nc3)cc21
4,0.05 nM,CCCOCCn1c(=O)nc(NC(C)(C)C(=O)O)c2nnc(-c3ccc(OC)nc3)cc21
5,1.31 nM,CCCOCCn1c(=O)nc(NC2CCNCC2)c2nnc(-c3ccc(OC)nc3)cc21
6,0.08 nM,CCCOCCn1c(=O)nc(NCCN2CCOCC2)c2cnc(-c3ccc(OC)nc3)cc21
7,0.1 nM,CCCOCCn1c(=O)nc(N2CCN(CC(=O)O)CC2)c2nnc(-c3ccc(OC)nc3)cc21
8,0.09 nM,CCCOCCn1c(=O)nc(NCCN2CCOCC2)c2nnc(-c3ccc(OC)nc3)cc21

# System: not listed separately
# Assay: Selectivity ratio of IC50 for PDE11 to IC50 for PDE5
# Procedure, shortened: as §1
row,Compound,Ratio IC50
1,CCOCCn1c(=O)nc(NCC(=O)N(C)C)c2nnc(-c3ccc(OC)nc3)cc21,199
2,CCCOCCn1c(=O)nc(N[C@@H]2CCCC[C@@H]2C(=O)O)c2nnc(-c3ccc(OC)nc3)cc21 (racemic),296
3,CCCOCCn1c(=O)c(NC2CCC(O)CC2)nc2ncc(-c3ccc(OC)nc3)cc21 (configuration not stated),675
4,CCCOCCn1c(=O)nc(N2CCC(CC(=O)O)CC2)c2nnc(-c3ccc(OC)nc3)cc21,1060
5,CCOCCn1c(=O)nc(N2CCN(CCO)CC2)c2nnc(-c3ccc(OC)nc3)cc21,286
6,CCCOCCn1c(=O)nc(NCCOC(C)C)c2cnc(-c3ccc(OC)nc3)cc21,9560
7,CCCOCCn1c(=O)nc(N[C@@H]2CCCC[C@H]2C(=O)O)c2nnc(-c3ccc(OC)nc3)cc21 (racemic),1390
8,CCCOCCn1c(=O)nc(NC2CCC(C(=O)O)CC2)c2nnc(-c3ccc(OC)nc3)cc21 (configuration not stated),541

# Second part, the compound after the results:
row,Ratio IC50,Compound
1,76,CCCOCCn1c(=O)nc(N[C@H](C)C(=O)O)c2nnc(-c3ccc(OC)nc3)cc21
2,277,CCCOCCn1c(=O)nc(NCC(=O)N(C)C)c2nnc(-c3ccc(OC)nc3)cc21
3,129,CCCOCCn1c(=O)nc(NC(C)(C)C(=O)O)c2nnc(-c3ccc(OC)nc3)cc21
4,1530,CCCOCCn1c(=O)nc(NC2CCNCC2)c2nnc(-c3ccc(OC)nc3)cc21
5,9050,CCCOCCn1c(=O)nc(NCCN2CCOCC2)c2cnc(-c3ccc(OC)nc3)cc21
6,1330,CCCOCCn1c(=O)nc(N2CCN(CC(=O)O)CC2)c2nnc(-c3ccc(OC)nc3)cc21
7,6820,CCCOCCn1c(=O)nc(NCCN2CCOCC2)c2nnc(-c3ccc(OC)nc3)cc21
